Test results taken from PubChem BioAssay AID504495 (The Scripps Research Institute Molecular Screening Center, 2011).

Biological target: Platelet-activating factor acetylhydrolase 2, cytoplasmic (Mus musculus) (UniProt Q8VDG7)
Assay: in situ blockade of mouse PAFAH2 activity – cell-based, gel-based competitive ABPP, fluorescence, powder samples, late-stage follow-up (AID 504495)
Conditions: BW5147 murine T cells, FP-Rh, 4 h, at 0.03 µM, stronger effect = higher value
How it was run: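 Test system: murine BW5147 T cells / Compound dosing: one dose, 30 nM / Times: cells 4 h 37 °C, probe 30 min 25 °C / Measured by: in-gel fluorescence scan after SDS-PAGE, PAFAH2 band optical density / Measure: % inhibition versus DMSO-treated cells / Benchmarks: DMSO-treated cells, blank gel background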

Sequence of Platelet-activating factor acetylhydrolase 2, cytoplasmic (Mus musculus) (Q8VDG7 whole entry, looked up): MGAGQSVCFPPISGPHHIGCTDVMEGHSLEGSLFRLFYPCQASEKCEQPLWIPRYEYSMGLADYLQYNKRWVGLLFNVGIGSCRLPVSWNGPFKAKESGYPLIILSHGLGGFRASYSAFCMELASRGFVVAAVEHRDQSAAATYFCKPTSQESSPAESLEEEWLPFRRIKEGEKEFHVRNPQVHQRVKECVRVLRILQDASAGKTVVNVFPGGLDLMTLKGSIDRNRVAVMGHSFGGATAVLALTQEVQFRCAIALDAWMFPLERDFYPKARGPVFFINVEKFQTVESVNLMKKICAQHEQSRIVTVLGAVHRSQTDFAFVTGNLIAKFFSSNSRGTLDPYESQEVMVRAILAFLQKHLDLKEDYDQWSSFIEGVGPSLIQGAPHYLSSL

inhibition: 100%
SMILES: O=C(N1CCCC1)n1ncc(-c2ccc(-c3ccccc3)cc2)n1
